Published values collected from several papers.
Protocols differ between the studies behind these lines.
Target: Serine/threonine-protein kinase DCLK2 (DCLK2, Homo sapiens, UniProt Q8N568)
One construct used (Q8N568 1-766): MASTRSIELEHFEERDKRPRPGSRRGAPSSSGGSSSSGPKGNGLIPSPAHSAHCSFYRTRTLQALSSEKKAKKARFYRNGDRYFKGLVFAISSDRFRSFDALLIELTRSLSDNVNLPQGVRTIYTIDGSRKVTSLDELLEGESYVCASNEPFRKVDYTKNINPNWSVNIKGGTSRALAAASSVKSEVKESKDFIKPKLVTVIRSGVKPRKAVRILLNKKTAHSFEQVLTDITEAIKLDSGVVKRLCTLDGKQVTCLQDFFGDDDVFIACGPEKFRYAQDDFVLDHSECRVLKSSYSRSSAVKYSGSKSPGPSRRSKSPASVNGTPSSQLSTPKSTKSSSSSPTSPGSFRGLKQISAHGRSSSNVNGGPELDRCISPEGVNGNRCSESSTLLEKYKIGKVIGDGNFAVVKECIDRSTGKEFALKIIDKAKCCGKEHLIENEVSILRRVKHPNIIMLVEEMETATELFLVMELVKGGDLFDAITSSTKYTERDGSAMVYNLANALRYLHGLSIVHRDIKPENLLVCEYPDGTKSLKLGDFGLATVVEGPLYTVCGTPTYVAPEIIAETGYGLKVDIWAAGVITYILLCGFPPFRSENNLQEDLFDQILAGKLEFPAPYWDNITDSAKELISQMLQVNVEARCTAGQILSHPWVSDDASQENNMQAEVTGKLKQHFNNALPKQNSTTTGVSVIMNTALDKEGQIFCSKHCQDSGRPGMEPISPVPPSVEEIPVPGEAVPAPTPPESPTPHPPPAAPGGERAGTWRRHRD

Structure (SMILES) | observed | action | method | concentration | endpoint | result
N#Cc1ccc(Nc2ccc3[nH]c(=O)[nH]c3c2)c(Cl)c1 | cell-free assay |  | competition with immobilised ligand | 1 µM | remaining binding | 100%
Nc1ncnc2occ(-c3ccc(NC(=O)Nc4cc(C(F)(F)F)ccc4F)cc3)c12 | cell-free assay | inhibitor |  | 20 µM | remaining signal | 100%
Cc1ccc(Nc2nccc(N(C)c3ccc4c(C)n(C)nc4c3)n2)cc1S(N)(=O)=O | enzyme activity | inhibitor |  | 0.3 µM | inhibition | -2%
Cc1nccc(COC(=O)N2C[C@@H]3[C@@H](CNC(=O)c4ccc5[nH]nnc5c4)[C@@H]3C2)n1 | cell-free assay |  | competition with immobilised ligand | 1 µM | remaining binding | 100%
O=C(Nc1cnn(-c2csc(C(=O)NC3COC3)c2)c1)Nc1c(F)cccc1Cl | enzyme activity | inhibitor |  | 5 µM | remaining activity | 94.3%
CNC(=O)Nc1ccc2c(c1)CC[C@@]21OC(=O)N(CC(=O)N(Cc2ccc(F)cc2)[C@@H](C)C(F)(F)F)C1=O | cell-free assay |  | competition with immobilised ligand | 1 µM | remaining binding | 70%
CNC(=O)c1cc(Oc2ccc(NC(=O)Nc3ccc(Cl)c(C(F)(F)F)c3)cc2)ccn1 | cell-free assay |  |  | 0.5 µM | remaining signal | 102%
CCN(CC)CCNC(=O)c1c(C)[nH]c(/C=C2\C(=O)Nc3ccc(F)cc32)c1C | enzyme activity | inhibitor |  | 0.3 µM | inhibition | -2%
Cc1c(NC(=O)c2cc(C(N)=O)nc3cc(F)ccc23)c(C(F)(F)F)nn1Cc1ccc(C(C)(C)C)cc1 | cell-free assay |  | competition with immobilised ligand | 1 µM | remaining binding | 83%
CCCOc1ccc(OC)c(F)c1C(=O)c1ccc(C(=O)N[C@@H]2CNC[C@H]2NC(=O)c2ccc3[nH]ncc3c2)cc1 | enzyme activity | inhibitor |  | 10 µM | remaining activity | 33%
O=C(Nc1cnn(-c2csc(C(=O)NC3COC3)c2)c1)Nc1ccccc1Cl | enzyme activity | inhibitor |  | 5 µM | remaining activity | 99.9%
Cc1cnc(NC2CCOCC2)nc1-n1cnc(C(=O)NC(CN)c2cc(F)cc(Cl)c2)c1 (centres unmarked) | enzyme activity | inhibitor | radiometric | 1 µM | remaining activity | 83%
COc1cc(Cl)c(C(=O)N[C@@H](CN[C@H]2CC[C@@H](N)CC2)Cc2ccc(C#N)cc2)cc1-c1ccc(CN[C@H](C)c2ccc(C)cc2)o1 | enzyme activity | inhibitor |  | 1 µM | remaining activity | 96%
CC(C)(O)[C@H]1CC[C@H](Nc2ccc3ncc(-c4cccc(C(F)(F)F)c4)n3n2)CC1 | enzyme activity | inhibitor |  | 1 µM | remaining activity | 95.3%
CNC(=O)Nc1ccc2c(c1)[C@@]1(CC2)OC(=O)N(CC(=O)N(Cc2ccc(F)cc2)[C@@H](C)C(F)(F)F)C1=O | cell-free assay |  | competition with immobilised ligand | 1 µM | remaining binding | 89%
Cc1ccc(NC(=O)c2ccc(C)c(C(F)(F)F)c2)cc1C#Cc1nn(C2CCC(O)CC2)c2ncnc(N)c12 (centres unmarked) | cell-free assay |  |  | 10 µM | remaining signal | 102%
CCCOc1ccc([C@H]2[C@H](C(=O)O)[C@@H](c3ccc4c(c3)OCO4)CN2CC(=O)Nc2c(CC)cccc2CC)cc1 | cell-free assay |  | competition with immobilised ligand | 1 µM | remaining binding | 77%
COc1cc2ncnc(Nc3ccc(Oc4ccccc4)c(C)c3C)c2cc1OC | enzyme activity | inhibitor |  | 1 µM | inhibition | 3%
CS(=O)(=O)NCC[C@H](NC(=O)c1cncc2c1cnn2-c1ccc(F)cc1)c1ccnc(S(C)(=O)=O)c1 | cell-free assay |  | competition with immobilised ligand | 1 µM | remaining binding | 100%
COc1cc2c(N3CCN(C(=O)Nc4ccc(OC(C)C)cc4)CC3)ncnc2cc1OCCCN1CCCCC1 | cell-free assay |  |  | 0.5 µM | remaining signal | 103%
Cn1cncc1C1=CN(c2ncnc3[nH]cnc23)CCS1 | enzyme activity | inhibitor | radiometric | 2 µM | inhibition | 14.2%
Cc1ccc(NC(=O)c2ccc(CN3CCN(C)CC3)cc2)cc1Nc1nc(-c2cccnc2)cs1 | cell-free assay |  |  | 0.5 µM | remaining signal | 102%
CC(C)(C)c1nc2c(s1)c1nc(N)ncc1c1ccc(NS(=O)(=O)c3c(F)cccc3F)c(F)c12 | enzyme activity | inhibitor | radiometric | 1 µM | remaining activity | 90%
